# Measurements of several laboratories.
# PSMB8: Proteasome subunit beta type-8 (PSMB8, Homo sapiens, UniProt P28062)
# Mc1r: Melanocyte-stimulating hormone receptor (Mc1r, Mus musculus, UniProt Q01727)
Compound,target,observed,mode,technique,setting,measurement,result
CC1=C(/C=C/C(C)=C/C=C/C(C)=C/C=O)C(C)(C)CCC1,"Cellular retinoic acid-binding protein 2 (CRABP2, Homo sapiens, UniProt P29373, R133K/Y135F)",binding,,fluorescence,,Kd,0.12 µM
Cc1ncc(C(=O)N[C@@H](CC(C)C)C(=O)N[C@@H](CC2CCCC3CCCCC32)C(=O)N[C@H](/C=C/S(C)(=O)=O)Cc2ccc(CN)cc2)s1 (stereo partly shown),PSMB8,enzyme activity,inhibitor,,lysate,IC50,> 10 µM
CSCC[C@H](N)C(=O)NCC(=O)N[C@@H](Cc1c[nH]cn1)C(=O)N[C@@H](Cc1ccccc1)C(=O)N[C@@H](CCCNC(=N)N)C(=O)N[C@@H](Cc1c[nH]c2ccccc12)C(=O)N[C@@H](CC(=O)O)C(=O)N[C@@H](CCCNC(=N)N)C(=O)N[C@@H](Cc1ccccc1)C(=O)NCC(=O)O,Mc1r,reporter gene,agonist,,,EC50,1.59 µM
CCCCN1CCC(COC(=O)c2ccc(N)c(OCF)c2)CC1,"Muscarinic acetylcholine receptor M3 (CHRM3, Homo sapiens, UniProt P20309)",cell-free assay,,radioligand,,Ki,1.38 µM
CCOc1ccc2c(-c3cc(C)nc(Nc4cc(OC)cc(C(F)(F)F)c4)n3)cnn2n1,"Homeodomain-interacting protein kinase 2 (HIPK2, Homo sapiens, UniProt Q9H2X6)",enzyme activity,inhibitor,,,IC50,> 10 µM
CC(C)C[C@H](NC(=O)[C@H](Cc1ccccc1)N=[N+]=[N-])C(=O)N[C@@H](CC(F)(F)F)C(=O)N[C@H](/C=C/S(C)(=O)=O)Cc1ccc(CN)cc1,PSMB8,enzyme activity,inhibitor,,lysate,IC50,1.83 µM
CSCC[C@H](NC(=O)[C@@H](NC(=O)[C@@H](N)Cc1ccc(O)cc1)C(C)C)C(=O)NCC(=O)N[C@@H](Cc1c[nH]cn1)C(=O)N[C@@H](Cc1ccccc1)C(=O)N[C@@H](CCCNC(=N)N)C(=O)N[C@@H](Cc1c[nH]c2ccccc12)C(=O)O,Mc1r,reporter gene,agonist,,,EC50,2.9 µM
Cc1ncc(C(=O)N[C@@H](CC2CCCCC2)C(=O)N[C@@H](CC2CCCCC2)C(=O)N[C@H](/C=C/S(C)(=O)=O)Cc2ccc(CN)cc2)s1,PSMB8,enzyme activity,inhibitor,,lysate,IC50,> 10 µM
CCCC[C@H](NC(=O)[C@@H](NC(=O)[C@@H](N)Cc1ccc(O)cc1)C(C)C)C(=O)NCC(=O)N[C@@H](Cc1c[nH]cn1)C(=O)N[C@@H](Cc1ccccc1)C(=O)N[C@@H](CCCN=C(N)N)C(=O)N[C@@H](Cc1c[nH]c2ccccc12)C(=O)N[C@@H](CC(=O)O)C(=O)N[C@@H](CCCN=C(N)N)C(=O)N[C@@H](Cc1ccccc1)C(=O)NCC(=O)O,Mc1r,reporter gene,agonist,,,EC50,0.39 µM
CN1CCN(c2ccc(Nc3ncc4cc(C#N)c(=O)n(C5CCCC5)c4n3)cc2)CC1,"Dual specificity tyrosine-phosphorylation-regulated kinase 1B (DYRK1B, Homo sapiens, UniProt Q9Y463)",enzyme activity,inhibitor,,,IC50,0.238 µM
CC[C@H](C)[C@H](NC(=O)[C@H](CO)NC(=O)[C@H](Cc1ccc(O)cc1)NC(=O)[C@H](CC(=O)O)NC(=O)[C@H](CO)NC(=O)[C@@H](NC(=O)[C@H](Cc1ccccc1)NC(=O)[C@@H](NC(=O)CNC(=O)[C@H](CCC(=O)O)NC(=O)[C@H](C)NC(=O)[C@@H](N)Cc1ccc(O)cc1)[C@@H](C)O)[C@@H](C)CC)C(=O)N[C@@H](C)C(=O)N[C@@H](CCSC)C(=O)N[C@@H](CC(=O)O)C(=O)N[C@@H](CCCCN)C(=O)N[C@H](C(=O)N[C@@H](Cc1c[nH]cn1)C(=O)N[C@@H](CCC(N)=O)C(=O)N[C@@H](CCC(N)=O)C(=O)N[C@@H](CC(=O)O)C(=O)N[C@@H](Cc1ccccc1)C(=O)N[C@H](C(=O)N[C@@H](CC(N)=O)C(=O)N[C@@H](Cc1c[nH]c2ccccc12)C(=O)N[C@@H](CC(C)C)C(=O)N[C@@H](CC(C)C)C(=O)N[C@@H](C)C(=O)N[C@@H](CCC(N)=O)C(=O)N[C@@H](CCCCN)C(=O)NCC(=O)N[C@@H](CCCCN)C(=O)N[C@@H](CCCCN)C(=O)N[C@@H](CC(N)=O)C(=O)N[C@@H](CC(=O)O)C(=O)N[C@@H](Cc1c[nH]c2ccccc12)C(=O)N[C@@H](CCCCN)C(=O)N[C@@H](Cc1c[nH]cn1)C(=O)N[C@@H](CC(N)=O)C(=O)N[C@H](C(=O)N[C@H](C(=O)N[C@@H](CCC(N)=O)C(=O)O)[C@@H](C)O)[C@@H](C)CC)C(C)C)[C@@H](C)CC,"Glucagon receptor (GCGR, Homo sapiens, UniProt P47871)",reporter gene,agonist,luciferase,,EC50,> 1 µM
CSCC[C@H](NC(=O)[C@@H](NC(=O)[C@@H](N)Cc1ccc(O)cc1)C(C)C)C(=O)NCC(=O)N[C@@H](Cc1c[nH]cn1)C(=O)N[C@@H](Cc1ccccc1)C(=O)N[C@@H](CCCNC(=N)N)C(=O)N[C@@H](Cc1c[nH]c2ccccc12)C(=O)N[C@@H](CC(=O)O)C(=O)O,Mc1r,reporter gene,agonist,,,EC50,0.43 µM
Cc1ncc(C(=O)N[C@@H](CC(C)C)C(=O)N[C@@H](CCC2CCCCC2)C(=O)N[C@H](/C=C/S(C)(=O)=O)Cc2ccc(CN)cc2)s1,PSMB8,enzyme activity,inhibitor,,lysate,IC50,3.98 µM
